Pf Dd2 inh = P. falciparum Dd2 growth inhibitors, primary screen, SYBR Green fluorescence, single dose replicates. 72 h; active compounds read low. activity change, % at 10 µM. 94,000 compounds, 2.3% hits; in the data active = activity change below about -80%; inconclusive = no clear call, values can overlap the other calls
T cruzi growth-1 = T. cruzi intracellular proliferation inhibitors, primary screen, cell-based, beta-gal Tulahuen parasites, NIH3T3 host, luminescence | AID 624255, 2012 | 77,000 compounds, 5.9% hits | T. cruzi beta-gal in NIH3T3, GalScreen luminescence, 90 h | inhibition, % at 8.34 µM;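 active = mean inhibition above about 93%, with at least 55% of replicates each passing it, limit read from the data, passing the limit was not always enough; inconclusive = only one of those two conditions holds; inactive = neither condition holds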
IDH1 R132H inh = inhibitors of IDH1 R132H reductase, primary screen, biochemical, plate reader, single point; Isocitrate dehydrogenase [NADP] cytoplasmic (Homo sapiens), O75874; diaphorase/resazurin fluorescence, 60 min; inhibition, % at 10 µM; 70,000 compounds, 0.18% hits; AID 624101, 2012; in the data active = inhibition above about 34%; inconclusive = no clear call, values can overlap the other calls; inactive = below about 11%;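 note: 0% = DMSO and 100% = no enzyme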
Target sequence (O75874 whole entry R132H): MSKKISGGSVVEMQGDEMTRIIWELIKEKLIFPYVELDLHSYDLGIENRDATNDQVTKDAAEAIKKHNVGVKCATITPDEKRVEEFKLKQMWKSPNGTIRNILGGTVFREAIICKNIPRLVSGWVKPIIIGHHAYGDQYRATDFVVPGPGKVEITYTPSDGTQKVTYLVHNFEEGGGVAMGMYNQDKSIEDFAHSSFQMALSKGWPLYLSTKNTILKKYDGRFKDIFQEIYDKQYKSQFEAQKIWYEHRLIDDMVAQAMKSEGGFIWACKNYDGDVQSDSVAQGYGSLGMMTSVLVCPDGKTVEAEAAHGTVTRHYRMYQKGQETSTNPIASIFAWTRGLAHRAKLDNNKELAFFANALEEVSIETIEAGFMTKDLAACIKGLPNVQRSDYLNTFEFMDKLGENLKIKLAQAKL
KDM4C inh = inhibitors of GASC-1 (KDM4C) histone demethylase, primary screen, biochemical, single concentration HTS; 96,000 compounds, 0.15% hits; Lysine-specific demethylase 4C (Homo sapiens), Q9H3R0; inhibition, % at 12.5 µM; AID 720574, 2013; GST-KDM4C 2-372, H3K9me3 peptide, LANCE TR-FRET;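 active = mean replicate inhibition above about 25%, with at least 55% of replicates also reaching it, limit read from the data, passing the limit was not always enough; inconclusive = only one of those two conditions met; inactive = neither condition met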
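reagent = H3K9me3 peptide substrate, Fe(II), 2-oxoglutarate | system = GST-tagged GASC-1 (JMJD2C) catalytic fragment, aa 2-372 | amount = enzyme final amount 10 nM | read-out = Fall in 671/618 emission ratio as inhibition | medium = HEPES buffer, pH 7.5, plus ascorbate | schedule = 30 min reaction, 60 min detection, RT | measured by = LANCE TR-FRET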
T cruzi growth-2 = T. cruzi intracellular proliferation inhibitors, confirmation, cell-based, NIH3T3 host, beta-gal parasite, luminescence, cherry-pick; shares compounds with T cruzi growth-1; T. cruzi beta-gal in NIH3T3, GalScreen luminescence, 90 h; inhibition, % at 8.35 µM; 5,600 compounds, 72% hits; AID 651739, 2012;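 active = mean replicate inhibition above about 95% and at least 55% of replicates individually reaching it, limit read from the data; inconclusive = only one of the two criteria is met; inactive = neither criterion is met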
T cruzi growth-3 = inhibitors of intracellular T. cruzi replication, confirmation, NIH3T3 host cells, beta-gal parasites, cherry-pick, set 2. AID 651740, 2012. 5,600 compounds, 21% hits. inhibition, % at 2.09 µM. shares compounds with T cruzi growth-1. T. cruzi beta-gal in NIH3T3, GalScreen luminescence, 90 h;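 active = mean inhibition above about 95%, with at least 55% of replicates also reaching it, limit read from the data; inconclusive = meets just one of the two conditions; inactive = meets neither condition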;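 note: plate controls were neutral control median for no effect and positive control median for full effect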
3T3 cytotox = cytotoxicity in mouse NIH/3T3 fibroblasts, confirmation, cytotoxicity control for T. cruzi proliferation inhibitor project, cell-based, cherry-pick, single point; 5,600 compounds, 14% hits; shares compounds with T cruzi growth-1; cytotoxicity (signal decrease), % at 8.35 µM; AID 651742, 2012; NIH/3T3 viability, CellTiter-Glo ATP luminescence, 90 h;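 active = mean signal decrease across replicates above about 35% based on untreated-well scatter, with enough replicates individually passing, limit read from the data; inconclusive = no rule stated though some were filed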;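 note: 0% = median of neutral control wells and 100% = median of positive control wells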
NIH3T3 tox 2 = NIH/3T3 fibroblast cytotoxicity, confirmation, cytotoxicity control, cell-based, cherry-pick, single point, set 2; inhibition, % at 24.9 µM; shares compounds with T cruzi growth-1; NIH/3T3 viability, CellTiter-Glo ATP luminescence, 90 h; 5,600 compounds, 56% hits;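 active = mean loss of cell viability signal at or above a set limit, and enough replicates individually reaching it; inconclusive = meets only the mean limit or only the replicate share; inactive = meets neither condition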;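 note: 0% = median of neutral control wells and 100% = median of positive control wells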
* hit, by the source's call; ? = inconclusive; / = not tested or not shown. In the library only some 5.8% were active in any assay of this set; here they are far more common.

SMILES	Pf Dd2 inh	T cruzi growth-1	IDH1 R132H inh	KDM4C inh	T cruzi growth-2	T cruzi growth-3	3T3 cytotox	NIH3T3 tox 2
O=C(c1ccc2c(c1)OCO2)N1CCCCN2[C@H](CO)[C@@H](c3ccc(-c4ccccc4)cc3)[C@@H]2C1	-61	115*	/	0	99*	93	52*	88*
O=C(C1CCCCC1)N1CC2(C1)[C@H](c1ccccc1)[C@@H](CO)N2Cc1ccc(Cl)cc1	-46	/	/	-1	/	/	/	/
Cc1noc(C)c1S(=O)(=O)Nc1ccc2c(c1)C(=O)N([C@@H](C)CO)C[C@@H](C)[C@@H](CN(C)C(=O)CCCN(C)C)OCCCC[C@H](C)O2	10	11	0	1	/	/	/	/
CN(C)C(=O)C[C@@H]1C[C@H]2c3cc(NS(=O)(=O)c4ccc(F)cc4)ccc3O[C@H]2[C@H](CO)O1	0	104*	-1	2	-2	-2	4	19
C[C@@H]1CN([C@@H](C)CO)C(=O)c2cc(NC(=O)C3CCCCC3)ccc2O[C@@H](C)CCCCO[C@@H]1CN(C)Cc1ccc(C(F)(F)F)cc1	-13	?	0	0	104*	105*	2	7
CN1c2ccc(C#Cc3cccnc3)cc2[C@@H]2[C@@H](CCN2C(=O)c2cccc(F)c2)[C@@H]1CO	-36	109*	/	20	107*	45	31	31*
COc1ccccc1C#Cc1ccc2c(c1)O[C@H](CN(C)Cc1ccncc1)[C@@H](C)CN([C@H](C)CO)S2(=O)=O	-60	123*	0	13	97*	102*	11	71*
C[C@H]1CN([C@@H](C)CO)C(=O)c2cccc(NC(=O)c3nc4ccccc4s3)c2O[C@H]1CN(C)Cc1ccc(C(F)(F)F)cc1	?	?	0	-4	110*	65	34	96*
O=C(NC[C@@H]1CC[C@H]2[C@H](CN2Cc2ccccc2C(=O)O)O1)c1ccc(F)cc1	13	/	/	/	/	/	/	/
C/C=C/c1ccc([C@H]2[C@@H](C#N)N(c3nc(CC)cs3)[C@@H]2CO)cc1	-47	?	/	0	101*	23	1	6
C[C@H]1CN([C@@H](C)CO)S(=O)(=O)c2ccc(C3=CCCC3)cc2O[C@H]1CN(C)S(=O)(=O)c1ccc(F)cc1	-46	121*	-28	0	106*	90	16	1
O=S(=O)(Nc1ncccn1)c1ccc(NS(=O)(=O)c2cc(Cl)ccc2Cl)cc1	/	/	0	/	/	/	/	/
C[C@@H]1CN([C@H](C)CO)C(=O)Cc2cc(NS(C)(=O)=O)ccc2O[C@H]1CN(C)Cc1ccc(C(F)(F)F)cc1	8	52	0	1	/	/	/	/
C[C@H]1CN([C@@H](C)CO)C(=O)c2cccc(N(C)C)c2O[C@@H]1CN(C)Cc1ccc(C(F)(F)F)cc1	-50	103*	-3	3	45	36	10	66*
C[C@H](CO)N1C[C@H](C)[C@H](CN(C)S(=O)(=O)c2ccccc2)OCc2ccccc2-c2c(n(C)c3ccccc23)C1=O	-36	/	/	/	/	/	/	/
C[C@H]1CN([C@@H](C)CO)C(=O)c2c(c3ccccc3n2C)-c2ccccc2CO[C@@H]1CN(C)Cc1cccc(F)c1	-75	/	/	-7	/	/	/	/
C[C@H]1CN([C@@H](C)CO)C(=O)Cc2cc(NC(=O)Nc3ccccc3)ccc2O[C@H]1CN(C)S(C)(=O)=O	-2	/	-1	1	/	/	/	/
COc1ccc(S(=O)(=O)N(C)C[C@@H]2OCCCC[C@H](C)Oc3ccc(NC(=O)Nc4ccccc4)cc3C(=O)N([C@@H](C)CO)C[C@@H]2C)cc1	-86*	?	0	-1	105*	72	7	25
Cc1ccc(S(=O)(=O)N(C)C[C@@H]2OCCCC[C@@H](C)Oc3ccc(NS(=O)(=O)c4cccs4)cc3C(=O)N([C@@H](C)CO)C[C@H]2C)cc1	-43	86	?	8	/	/	/	/
C[C@H]1CN([C@@H](C)CO)S(=O)(=O)c2ccc(C3=CCCCC3)cc2O[C@@H]1CN(C)S(=O)(=O)c1ccc(F)cc1	-60	117*	2	1	92	108*	?	55*
COc1ccc(S(=O)(=O)N(C)C[C@@H]2Oc3cc(C#CC4CC4)ccc3S(=O)(=O)N([C@H](C)CO)C[C@@H]2C)cc1	-54	109*	-2	0	104*	85	12	25*
CO[C@H]1CN(C)C(=O)c2cc(NC(=O)Nc3cc(F)ccc3F)ccc2OC[C@@H](C)N(C)C[C@H]1C	-25	6	-1	0	/	/	/	/
COc1cccc(C#Cc2ccc3c(c2)[C@H]2[C@H](CCN2S(=O)(=O)c2ccccc2)[C@H](CO)N3)c1	-45	105*	/	0	108*	84	14	17
COc1ccc(S(=O)(=O)N(C)C[C@H]2OCCCC[C@@H](C)Oc3ccc(NC(=O)NC4CCCCC4)cc3C(=O)N([C@@H](C)CO)C[C@@H]2C)cc1	-73	96*	/	0	90	37	-9	-2
C[C@@H]1CN([C@H](C)CO)C(=O)c2cc(C#Cc3ccc(F)cc3)cnc2O[C@H]1CN(C)C(=O)Nc1ccc(F)cc1	-23	8	0	-2	/	/	/	/
SMILES	Pf Dd2 inh	T cruzi growth-1	IDH1 R132H inh	KDM4C inh	T cruzi growth-2	T cruzi growth-3	3T3 cytotox	NIH3T3 tox 2
COc1ccc(C)cc1NC(=O)CSc1nnc(-c2ccc(Cl)c(Cl)c2)n1C	/	/	0	/	/	/	/	/
CCC(=O)N1C[C@@H](O)COC[C@H]2O[C@H](CC(=O)NCc3ccc(Oc4ccccc4)cc3)CC[C@@H]21	1	1	/	-5	/	/	/	/
Cc1ccccc1-c1ccc2c(c1)O[C@H](CN(C)C(=O)Nc1ccccc1)[C@@H](C)CN([C@H](C)CO)S2(=O)=O	-26	?	0	-1	79	-9	18	28*
COc1ccc(NC(=O)Nc2ccc3c(c2)C(=O)N([C@@H](C)CO)C[C@H](C)[C@@H](CN(C)Cc2ccccc2)OCCCC[C@H](C)O3)cc1	-45	103*	/	2	104*	81	-7	102*
N#C[C@H]1[C@@H](c2ccc(/C=C/c3ccccc3)cc2)[C@@H](CO)N1C(=O)C1CC1	41	?	/	0	106*	40	20	35*
COc1ccc(C#Cc2ccc3c(c2)[C@H]2[C@H](CCN2S(=O)(=O)c2ccccc2F)[C@H](CO)N3C)cc1	-21	-10	/	0	/	/	/	/

Screening data deposited in PubChem BioAssay by Broad Institute.
